From ChEMBL document CHEMBL4145451, “1,3,5-triazaspiro[5.5]undeca-2,4-dienes as selective Mycobacterium tuberculosis dihydrofolate reductase inhibitors with potent whole cell activity” (Eur J Med Chem, 2018) come the findings set out here.

The term MIC50 denotes an inhibitory concentration at the 50% level, which refers to growth in some studies and to a panel of isolates in others. Low values mean greater potency, high ones weaker potency. The MIC90 is the lowest concentration that inhibits either 90% of growth or 90% of the strains tested, depending on the study. Read a high MIC90 as weaker potency.

Experiment [1] concerns Mycobacterium tuberculosis. Kind of experiment: Antimycobacterial activity against Mycobacterium bovis BCG at 25 uM after 10 days by broth dilution method relative to control. The experiment is classed as functional, variant bovis BCG. For orientation: Dilution methods test growth across graded concentrations, often in twofold steps.
Experiment [2] relates to Mycobacterium tuberculosis. Kind of experiment: Antimycobacterial activity against Mycobacterium bovis BCG after 10 days by broth dilution method. The experiment is classed as functional. The conditions noted are these: variant bovis BCG, 240 h. In a few lines:
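Broth microdilution. Mid-log cultures (OD600 0.4–0.6) were diluted and added to 2-fold serial compound dilutions in DMSO, giving a final 5 × 10^5 CFU/mL in 7H9-albumin-dextrose-catalase-glycerol-Tween 80. Plates were sealed and incubated at 37 °C for 10 days with shaking at 80 rpm. OD600 was read; MIC50 and MIC90 are the lowest concentrations giving 50% and 90% growth inhibition. Rifampicin and DMSO served as controls. Means of 3 independent experiments.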

Experiment [3] relates to Mycobacterium tuberculosis. The experiment can be described thus: Ratio of MIC90 for Mycobacterium bovis BCG over-expressing DHFR to MIC90 for Mycobacterium bovis BCG. Type of experiment: functional, variant bovis BCG.

Consider `Cl.NC1=NC2(CCCCC2)N(Cc2cn(CCc3ccccc3)nn2)C(N)=N1`, for which the Activity in experiment [1] amounted to 4.7%.
In experiment [1], `Cl.NC1=NC2(CCCCC2)N(c2ccc(OCc3cn(CCOc4ccc5ccc(=O)oc5c4)nn3)cc2)C(N)=N1` returned an Activity of 84.8%. In experiment [2], the MIC50 was 0.2 µM and the MIC90 came to 1.56 µM.
Regarding `Nc1ccc(C(=O)O)c(O)c1` [AMINOSALICYLIC ACID], the Ratio in experiment [3] was determined as 16.
`Cl.NC1=NC2(CCCCC2)N(c2ccc(OCc3cn(Cc4ccccc4)nn3)cc2)C(N)=N1`: in experiment [1], the Activity amounted to 61.7%. In experiment [2], the MIC50 was 19.2 µM and the MIC90 is more than 100 µM.
`Cl.NC1=NC2(CCCCC2)N(c2ccc(OCc3cn(CCCOc4ccc5ccc(=O)oc5c4)nn3)cc2)C(N)=N1`: the Activity in experiment [1] is reported as 88.4%. In experiment [2], this compound yielded an MIC50 of 0.02 µM and an MIC90 of 0.2 µM. The Ratio in experiment [3] was 25 - 30.
With `Cl.NC1=NC2(CCCCC2)N(Cc2cn(CCCCCOc3ccc4oc(=O)ccc4c3)nn2)C(N)=N1`, the Activity in experiment [1] was determined as 6.7%.
In the case of `Cl.NC1=NC2(CCCCC2)N(Cc2cn(CCOc3ccc4ccc(=O)oc4c3)nn2)C(N)=N1`, in experiment [1], the Activity was 5.8%.
With `Cl.NC1=NC2(CCCCC2)N(Cc2cn(CC(=O)c3ccccc3)nn2)C(N)=N1`, in experiment [1], the Activity came out at 3.4%.
The same measure, in the same setting: the same measure for `Cl.NC1=NC2(CCCCC2)N(Cc2cn(CCCOc3ccc4ccc(=O)oc4c3)nn2)C(N)=N1`: 7.8%.
`Cl.NC1=NC2(CCCCC2)N(c2ccc(OCc3cn(CCc4ccccc4)nn3)cc2)C(N)=N1`: the Activity in experiment [1] was determined as 25.6%.
In experiment [1], `Cl.NC1=NC2(CCCCC2)N(c2ccc(OCc3cn(CC(=O)c4ccccc4)nn3)cc2)C(N)=N1` came in with an Activity of 12.8%.
The compound `Cl.NC1=NC2(CCCCC2)N(Cc2cn(CCCc3ccccc3)nn2)C(N)=N1` gave an Activity in experiment [1] of 5.4%.
With `Cl.NC1=NC2(CCCCC2)N(c2ccc(OCc3cn(CCCc4ccccc4)nn3)cc2)C(N)=N1`, the Activity in experiment [1] is given as 67.8%. Further, in experiment [2], the MIC50 was 20.7 µM and the MIC90 is more than 100 µM.
As for `Cl.NC1=NC2(CCCCC2)N(Cc2cn(Cc3ccccc3)nn2)C(N)=N1`, the Activity in experiment [1] was 4.5%.
In turn, `Cl.NC1=NC2(CCCCC2)N(c2ccc(OCc3cn(CCCCOc4ccc5ccc(=O)oc5c4)nn3)cc2)C(N)=N1` displayed an Activity in experiment [1] of 92.1%. In experiment [2], the MIC50 was in the range of 0.01 to 0.02 µM and the MIC90 was 0.1 µM. Also, in experiment [3], the Ratio is recorded as 25 - 30.
